# Laboratory results as given in BindingDB's records for doi:10.1016/j.bmc.2019.06.043 (Marquette University, 2019).
# pIC50: −log10 of the molar value.
# Target: T1, Proteinase-activated receptor 1 (Homo sapiens, UniProt P25116)
# T1 sequence (P25116 whole entry): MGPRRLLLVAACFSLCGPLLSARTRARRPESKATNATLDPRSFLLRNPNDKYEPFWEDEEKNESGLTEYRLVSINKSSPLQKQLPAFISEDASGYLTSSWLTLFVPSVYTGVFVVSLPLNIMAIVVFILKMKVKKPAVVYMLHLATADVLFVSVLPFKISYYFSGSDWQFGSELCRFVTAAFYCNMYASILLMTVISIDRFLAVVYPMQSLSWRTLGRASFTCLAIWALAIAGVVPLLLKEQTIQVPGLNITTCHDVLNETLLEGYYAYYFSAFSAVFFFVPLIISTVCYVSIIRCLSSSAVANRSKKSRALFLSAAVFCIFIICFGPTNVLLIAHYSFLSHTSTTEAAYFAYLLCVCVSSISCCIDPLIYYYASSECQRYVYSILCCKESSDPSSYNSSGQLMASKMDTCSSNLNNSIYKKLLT
# Test: Negative allosteric modulation of PAR1 in human EAhy926 cells assessed as reduction in TFLLRN-NH2-induced intracellular calcium mobilization incubated for 15 mins followed by TFLLRN-NH2 addition by Fluo-4-AM dye based fluorescence assay
# Procedure, shortened: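 Adherent EA.hy926 endothelial cells in 96-well format, intracellular Ca2+ mobilization triggered by PAR1 agonist TFLLRN-NH2 at 5 µM; single-point % inhibition at 10 µM (n = 4 wells, SEM); 7-point concentration-response curves, 3 wells per concentration, pIC50 from 4-variable non-linear regression; average IC50 ± SEM over independent assays.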
smiles,measurement,value
CCCC(=O)Nc1cccc(NC(=O)c2ccccc2Br)c1,pIC50,6.10
